Assay results: PubChem BioAssay
Activity calls are given as the source filed them.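 The calls were made as follows, unless noted: active = viability at or below 10% of carrier control in both of two separate runs; inconclusive = viability at or below 10% in only one of the two runs; inactive = the rest.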 Square brackets hold non-standard residues; d marks the D form. Peptide text beside a SMILES is read from it. * marks the point of attachment. ξ: configuration not given here. Piv = CC(C)(C)C(=O)*; ξNva = CCCC(N)C(=O)O

How the values were obtained:
[1] = reducers of endogenous Her2 protein level, primary screen, SKBR3 breast tumor cells, AlphaScreen, ATP viability (AID 461;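 active = Her2 level under about 52% in both replicate screens, with viability over 70% of control, limit read from the data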;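 as to Her2 level: lower value means less Her2 protein in the cells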;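 as to viability: percent of carrier control wells set as 100% viability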); conditions: 18-24 h, measured here: SKBR3 viability, ATP luminescence, at 10 µM
[2] = target: Receptor tyrosine-protein kinase erbB-2 (Homo sapiens) (UniProt P04626); test: as above; conditions: 18-24 h, at 10 µM, stronger effect = lower value
[3] = SK-BR-3 cell growth inhibitors, pilot screen, 24 h, human (AID 572); conditions: SK-BR-3 viability, CellTiter-Glo luminescence, at 10 µM, stronger effect = lower value;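 also: compound exposure lasted between 18 and 24 h rather than exactly 24 h; 100% = carrier-treated control wells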
[4] = HUVEC growth inhibition – cell-based, human, primary screen (AID 575;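 active = viability at or below 30% in both replicate assays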;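 also: 100% = median of untreated cell wells with 0.1% DMSO on each plate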); conditions: HUVEC proliferation, CellTiter-Glo luminescence, 72 h; at 10 µM; stronger effect = lower value
Summary of the method: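 System: primary human umbilical vein endothelial cells; Quantity: 1250 endothelial cells in each well; Buffer or medium: supplemented EBM, 2% fetal bovine serum; Doses: one dose, 10 µM final, 0.1% DMSO; Incubation: 72 h compound incubation; Technique: ATP-based CellTiter-Glo luminescent read; Evaluation: percent of median DMSO-control luminescence; Controls: vehicle and MePR control wells.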

[5] = growth inhibitors of H69AR lung tumor, primary screen, human, duplicate replicates (AID 580;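 active = viability at or under a set limit in both replicates, limit being median viability minus 3 SD, cut at about 48% in these data, passing the limit was not always enough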;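 also: 100% = mean luminescence of untreated wells and 0% = no signal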); conditions: H69AR lung tumor cells viability, ATP luminescence, 72 h; at 10 µM; stronger effect = lower value
[6] = reversal of MRP1-mediated doxorubicin resistance, pilot screen, H69AR cells, doxorubicin co-treatment (AID 601;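 active = viability loss from added drug above about 55%, and viability with drug at most 40%, in both replicates, limit read from the data, passing the limit was not always enough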); conditions: CellTiter-Glo, 72 h, at 10 µM; for differential viability (reversal): stronger effect = higher value
[7] = 384-well plate pilot, post-Golgi transport modulator project, inhibition of yeast transport mutant growth (AID 636; in the data active = inhibition above about 31%); conditions: absorbance 615 nm, about 18 h, stronger effect = higher value
[8] = growth suppression of yeast trafficking mutant, preliminary HTS, modulators of trafficking downstream of Golgi apparatus project, 1536-format plate, OD 615 nm (AID 637; in the data active = inhibition above about 30%); conditions: yeast transport mutant growth, absorbance 615 nm, 18 h; stronger effect = higher value
[9] = H69AR cells + 2 uM doxorubicin, measured here: viability with 2 uM doxorubicin, stronger effect = lower value
[10] = H69AR cells, compound alone cytotoxicity

Receptor tyrosine-protein kinase erbB-2 (Homo sapiens), sequence (P04626 whole entry, looked up): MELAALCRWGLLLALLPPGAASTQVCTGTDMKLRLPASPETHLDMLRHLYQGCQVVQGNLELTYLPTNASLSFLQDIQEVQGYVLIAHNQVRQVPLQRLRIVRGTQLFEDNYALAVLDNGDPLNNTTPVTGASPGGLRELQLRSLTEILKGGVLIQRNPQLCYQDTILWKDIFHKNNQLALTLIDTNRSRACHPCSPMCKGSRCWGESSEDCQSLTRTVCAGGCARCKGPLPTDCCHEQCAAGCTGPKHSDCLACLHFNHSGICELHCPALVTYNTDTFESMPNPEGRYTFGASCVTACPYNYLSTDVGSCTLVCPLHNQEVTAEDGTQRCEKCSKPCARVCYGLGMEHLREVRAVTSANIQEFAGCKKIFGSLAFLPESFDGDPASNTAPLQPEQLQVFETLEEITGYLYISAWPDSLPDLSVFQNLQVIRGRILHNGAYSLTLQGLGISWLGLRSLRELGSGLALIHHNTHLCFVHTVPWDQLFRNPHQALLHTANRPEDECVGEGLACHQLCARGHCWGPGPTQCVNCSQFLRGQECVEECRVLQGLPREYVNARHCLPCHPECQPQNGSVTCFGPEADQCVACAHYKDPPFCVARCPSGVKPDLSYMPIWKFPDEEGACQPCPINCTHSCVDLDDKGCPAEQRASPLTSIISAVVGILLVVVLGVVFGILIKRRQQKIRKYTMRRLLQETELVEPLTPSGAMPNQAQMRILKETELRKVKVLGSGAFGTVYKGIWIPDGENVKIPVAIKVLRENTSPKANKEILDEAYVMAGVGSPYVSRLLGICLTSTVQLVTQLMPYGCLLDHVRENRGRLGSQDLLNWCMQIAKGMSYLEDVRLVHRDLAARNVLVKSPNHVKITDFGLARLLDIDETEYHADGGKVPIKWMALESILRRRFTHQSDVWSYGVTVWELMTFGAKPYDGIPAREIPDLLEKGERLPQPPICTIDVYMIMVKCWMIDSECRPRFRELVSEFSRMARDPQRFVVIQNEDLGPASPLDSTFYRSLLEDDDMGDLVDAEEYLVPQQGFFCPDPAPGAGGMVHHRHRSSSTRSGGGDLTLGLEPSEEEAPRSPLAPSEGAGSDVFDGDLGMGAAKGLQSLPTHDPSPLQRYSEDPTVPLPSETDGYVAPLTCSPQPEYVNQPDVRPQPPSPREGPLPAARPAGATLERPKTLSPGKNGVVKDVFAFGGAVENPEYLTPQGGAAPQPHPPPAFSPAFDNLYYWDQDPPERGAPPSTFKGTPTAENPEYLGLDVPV

Structure (SMILES)	viability [1] [%]	Her2 level [2]	viability [3]	viability [4]	viability [5]	differential viability (reversal) ([6]; H69AR cells + 2 uM doxorubicin)	viability [6, 9] [%]	viability [6, 10] [%]	inhibition [7]	inhibition [8]
CC(C)CNS(=O)(=O)c1ccc(CCC(=O)N2CCOCC2)cc1	87.5	94% (inactive)	87.5% (inactive)	95% (inactive)	91.3% (inactive)	-3.29% (inactive)	94.6	91.3	-4.73% (inactive)	-4.59% (inactive)
CCOC(=O)C1CCCN(c2c(N3CCN(c4ccccn4)CC3)c(=O)c2=O)C1 (stereo not given)	86.5	104% (inactive)	86.5% (inactive)	86.7% (inactive)	102% (inactive)	15% (inactive)	86.5	102	0% (inactive)	-2.46% (inactive)
CNS(=O)(=O)c1cccc(C(=O)OCC(=O)c2cc(C)n(-c3ccc4c(c3)OCO4)c2C)c1	85.5	92% (inactive)	85.5% (inactive)	65.6% (inactive)	88.4% (inactive)	2.79% (inactive)	85.6	88.4	-4.42% (inactive)	2% (inactive)
CCN(CC)CCN1C(=O)C(O)=C(C(=O)c2ccco2)C1c1ccccn1 (stereo not given)	109	93% (inactive)	109% (inactive)	88.9% (inactive)	97.7% (inactive)	1.63% (inactive)	96	97.7	-3.82% (inactive)	5.08% (inactive)
CC(C)(Oc1ccc(Cl)cc1)C(=O)NC1CCSC1=O (stereo not given)	101	104% (inactive)	101% (inactive)	90.3% (inactive)	114% (inactive)	19.5% (inactive)	94.6	114	0.27% (inactive)	-9.52% (inactive)
O=S(=O)(c1cc(Cl)ccc1Br)N1CCOCC1	95.5	108% (inactive)	95.5% (inactive)	103% (inactive)	91% (inactive)	0.56% (inactive)	90.4	91	-2.99% (inactive)	-0.17% (inactive)
COc1ccc(S(=O)(=O)N2CCN(CC(=O)Nc3ccc(F)c(F)c3)CC2)cc1	88.5	86% (inactive)	88.5% (inactive)	75.6% (inactive)	91.1% (inactive)	-2.83% (inactive)	93.9	91.1	-1.73% (inactive)	-1.94% (inactive)
CC1CC(=O)C2=C(C1)OC(N)=C(C#N)C2c1coc2ccccc2c1=O (stereo not given)	108	88.5% (inactive)	108% (inactive)	95.1% (inactive)	97.3% (inactive)	10.6% (inactive)	86.7	97.3	-7.33% (inactive)	2.26% (inactive)
CCCC(NC(=O)CNC(=O)C(C)(C)C)C(=O)O (stereo not drawn) (Piv-Gly-[ξNva]-OH)	91	91.5% (inactive)	91% (inactive)	96.1% (inactive)	97.5% (inactive)	1.52% (inactive)	96	97.5	-2% (inactive)	-3.71% (inactive)
CCOC(=O)/C(C#N)=C1\Nc2ccccc2N=C1N(CC(C)C)CC(C)C	80	104% (inactive)	80% (inactive)	86.2% (inactive)	84.2% (inactive)	-5.4% (inactive)	89.6	84.2	-4.13% (inactive)	-2.79% (inactive)
Cc1nnc(SCc2cn3ccsc3n2)n(N)c1=O	95.5	81.5% (inactive)	95.5% (inactive)	95% (inactive)	86.5% (inactive)	-4.16% (inactive)	90.7	86.5	0.26% (inactive)	21.3% (inactive)
CCn1c(=O)cc(SCC(=O)Nc2cccnc2)c2ccccc21	91.5	89.5% (inactive)	91.5% (inactive)	56.5% (inactive)	104% (inactive)	14.7% (inactive)	89.3	104	-1.32% (inactive)	1.43% (inactive)
COc1ccc(NC(C)=O)cc1NC(=O)CN1CCN(c2ccccn2)CC1	96	116% (inactive)	96% (inactive)	96% (inactive)	85.6% (inactive)	5.82% (inactive)	79.8	85.6	-1.87% (inactive)	-7.9% (inactive)
O=c1c2nnn(Cc3ccccc3)c2ncn1-c1ccccc1	103	90.5% (inactive)	103% (inactive)	111% (inactive)	108% (inactive)	5.12% (inactive)	103	108	-6.27% (inactive)	4.1% (inactive)
CCOC(=O)N1CCN(c2ncnc3c2[nH]c2ccc(OC)cc23)CC1	97.5	79% (inactive)	97.5% (inactive)	72.4% (inactive)	81.3% (inactive)	3.37% (inactive)	77.9	81.3	-3.6% (inactive)	-5.65% (inactive)
O=C(NC1CCS(=O)(=O)C1)N1CCCCC1 (stereo not given)	102	79.5% (inactive)	102% (inactive)	103% (inactive)	89.6% (inactive)	1.27% (inactive)	88.3	89.6	-5.92% (inactive)	-2% (inactive)

Structure (SMILES)	viability [1] [%]	Her2 level [2]	viability [3]	viability [4]	viability [5]	differential viability (reversal) ([6]; H69AR cells + 2 uM doxorubicin)	viability [6, 9] [%]	viability [6, 10] [%]	inhibition [7]	inhibition [8]
O=C(Nc1ccccn1)NC(C(F)(F)F)C(F)(F)F	98.5	102% (inactive)	98.5% (inactive)	100% (inactive)	92.9% (inactive)	2.58% (inactive)	90.3	92.9	-1.07% (inactive)	1.15% (inactive)
O=C(C1CCN(S(=O)(=O)N2CCC3(CC2)OCCO3)CC1)N1CCOCC1	98	114% (inactive)	98% (inactive)	99.4% (inactive)	94.1% (inactive)	3.86% (inactive)	90.3	94.1	0.92% (inactive)	7.38% (inactive)
COC(=O)c1ccc(Cl)c(NC(C)=O)c1	108	99.5% (inactive)	108% (inactive)	70.9% (inactive)	97.2% (inactive)	7.73% (inactive)	89.5	97.2	-1.17% (inactive)	-0.33% (inactive)
C=CCN1C(=O)/C(=C2\SC(N3CCOCC3)=NC2=O)c2cc(Br)ccc21	82.5	84.5% (inactive)	82.5% (inactive)	86.1% (inactive)	83.1% (inactive)	-4.46% (inactive)	87.5	83.1	-1.32% (inactive)	-2.55% (inactive)
CC1CCCCC1NC(=O)Cn1nnc(-c2ccc(Cl)cc2)n1 (stereo not given)	86	92.5% (inactive)	86% (inactive)	72.7% (inactive)	91.9% (inactive)	14.6% (inactive)	77.3	91.9	-1.3% (inactive)	-5.4% (inactive)
CC(=O)Oc1ccc(-c2ccc(C(=O)O)cc2)cc1	87	110% (inactive)	87% (inactive)	94.5% (inactive)	107% (inactive)	18.3% (inactive)	88.8	107	-0.64% (inactive)	-7.83% (inactive)
O=C(CN1C(=O)CSC1=O)Nc1ccc(N2CCOCC2)cc1	96.5	122% (inactive)	96.5% (inactive)	88.1% (inactive)	101% (inactive)	5.88% (inactive)	94.7	101	1.07% (inactive)	16.4% (inactive)
COc1ccccc1C(=O)Nc1ccc(S(=O)(=O)N2CCCC2)cc1	95.5	76.5% (inactive)	95.5% (inactive)	81.9% (inactive)	94.5% (inactive)	16.2% (inactive)	78.4	94.5	-4.93% (inactive)	0.49% (inactive)
CCCN(CCC)C(=O)C1CCN(c2cc(C)nc3c(-c4ccc(OC)c(OC)c4)c(C)nn23)CC1	81.5	88% (inactive)	81.5% (inactive)	58.1% (inactive)	69.1% (inactive)	44% (inactive)	25	69.1	-0.13% (inactive)	-5.08% (inactive)
Cc1cccc(N2C(=O)CC(Sc3nc(C)c4c(n3)CCCC4)C2=O)c1 (stereo not given)	80.5	128% (inactive)	80.5% (inactive)	102% (inactive)	90.3% (inactive)	-0.055% (inactive)	90.3	90.3	-0.27% (inactive)	27.5% (inactive)
Cc1nc(N2CCC(C)CC2)c2c(C)c(C(=O)O)sc2n1	100	77% (inactive)	100% (inactive)	74.2% (inactive)	84.9% (inactive)	3.62% (inactive)	81.3	84.9	-4.74% (inactive)	-6.33% (inactive)
O=C(OCC(=O)c1c[nH]c2ccccc12)C1=COCCO1	96	76.5% (inactive)	96% (inactive)	100% (inactive)	97.5% (inactive)	-2.48% (inactive)	100	97.5	-6.62% (inactive)	6.17% (inactive)
COc1ccc(NC(=O)CSC2=C(C#N)C(c3ccco3)C3=C(CCCC3=O)N2)c(OC)c1 (stereo not given)	108	93% (inactive)	108% (inactive)	86.6% (inactive)	73% (inactive)	4.23% (inactive)	68.8	73	-2.11% (inactive)	0.65% (inactive)
O=C(CSc1nc2[nH]ncc2c(=O)n1-c1ccccc1Br)NCc1ccco1	100	80.5% (inactive)	100% (inactive)	95% (inactive)	82.9% (inactive)	5.05% (inactive)	77.8	82.9	-4.61% (inactive)	-1.77% (inactive)
c1ccc(Oc2ccc(-n3cnnn3)cc2)cc1	102	122% (inactive)	102% (inactive)	95.7% (inactive)	94.2% (inactive)	15.4% (inactive)	78.8	94.2	-0.52% (inactive)	-12.2% (inactive)
